The list is not random: actives were taken first. Their share in the collection is about 3.5%.
Efa HMGR inh: E. faecalis class II HMG-CoA reductase inhibition; purified E. faecalis HMGR, NADPH absorbance 340 nm kinetic; inhibition, % at 10 µM; 190,000 tested, 0.41% active; AID 1066;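 active = inhibition above a set limit, the median over all tested compounds plus 3 SD, cut at about 9.5% in these data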;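 note: enzyme runs in reverse so mevalonate oxidation gives rising NADPH absorbance; 0% = complete reaction with DMSO and 100% = background rate lacking mevalonate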
BB579 growth dn: yeast BB579 growth reduction in restrictive medium | S. cerevisiae BB579 growth, OD615, 48 h | inhibition, % at 10 µM | 140,000 tested, 0.51% active;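 active = inhibition above a set limit, 3 SD over the mean compound inhibition, cut at about 44% in these data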
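Test system: S. cerevisiae DeaD strain BB579 yeast; Medium: restrictive CSMM-D medium; Compound: one dose, 10 µM compound with 0.25% DMSO; Incubation: 4 h cell preincubation, 48 h compound exposure, 30 °C humidified; Signal: OD at 615 nm; Benchmarks: amphotericin B at 10 µg/mL as positive control.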
Yeast life ext: yeast lifespan extension; S. cerevisiae growth with nicotinamide, OD615; deaD strain in restrictive glucose medium; inhibition of the nicotinamide effect, % at 10 µM; 130,000 tested, 0.68% active; AID 775;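 active = inhibition above a set limit, placed 3 SD over the median of all compounds, cut at about 26% in these data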;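 note: 0% = nicotinamide-treated wells and 100% = cells grown without nicotinamide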
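Assay system: engineered S. cerevisiae DeaD replicative-lifespan strain, galactose-grown log-phase cells; Buffer or medium: CSMM-D glucose medium, restrictive; Probe or stimulus: nicotinamide 1.5 mM; Compound: single dose 10 µM compound, 0.25% DMSO; Schedule: 4 h preincubation then 48 h treatment at 30 °C; Technique: OD615 measurement.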
b-catenin transl: alters nuclear translocation of beta-catenin in HeLa cells. immunofluorescence imaging. nuclear translocation activity, % at 5 µM. 190,000 tested, 0.3% active;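 active = nuclear translocation activity above 50% at 5 µM, with a well cell count of 50 or more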;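 note: per-cell ratio of nuclear to cytoplasmic median beta-catenin stain intensity; plate controls were DMSO negative control for no effect and GSK-3 inhibitor IX positive control for full effect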
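test system = HeLa cells, endogenous beta-catenin | dosing = single 5 µM dose plus 0.02–20 µM confirmation series | times = compound treatment 24 h, 37°C, 5% CO2 | technique = beta-catenin immunofluorescence imaging with DAPI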
RAM network inh: yeast RAM network inhibition. S. cerevisiae dse1pr::URA3 reporter, 5-FOA growth OD615, 2 d; analog-sensitive cbk1-as2 kinase mutant strain. inhibition, % at 50 µM. 190,000 tested, 1.8% active. AID 868;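 active = inhibition above a set limit, 3 SD over mean compound inhibition, cut at about 8.4% in these data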;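 note: 0% = DMSO-only wells with no growth and 100% = 10 µM 1-NA-PP1 full growth; inhibition rescues growth on 5-FOA so higher OD means more RAM inhibition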
MT stabilize HCS: stabilizes microtubules in HeLa cells. HeLa tubulin immunostaining HCS, 24 h; share of cells brighter than vehicle mean+2SD. % tubulin-high responders, % at 10 µM. 200,000 tested, 0.83% active;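 active = plate Z-score above 3 for both tubulin-high and condensed-nucleus cell shares, with cell loss under 80%, at 10 µM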;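 note: anti alpha tubulin signal scored within the nucleus-defined area of each cell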
The depositor's hits bear a star; nt = no result given.

SMILES	Efa HMGR inh	BB579 growth dn	Yeast life ext	b-catenin transl	RAM network inh	MT stabilize HCS
CCOC(=O)c1cc(-c2ccccc2)sc1NC(=O)CSc1nnnn1C	2	-92	-8	-6	8.4*	7
O=C(COC(=O)CCc1c[nH]c2ccccc12)NCc1ccc2c(c1)OCO2	-2	nt	nt	0	3	5
Fc1ccc(-c2csc(-c3ccncc3)n2)cc1	0	nt	nt	0	1	8
Cc1cc(C=C2C(=O)c3ccccc3C2=O)c(C)n1-c1ccc(C(=O)O)cc1	-1	nt	nt	3	5	2
Cc1sc2ncnc(OCC(=O)NC3CCS(=O)(=O)C3)c2c1C (stereo not drawn)	nt	nt	nt	0	nt	nt
COc1ccc(OC)c(-c2csc(N(C)C(=O)Cc3ccccc3)n2)c1	-6	nt	nt	-1	9.8*	2
CS(=O)(=O)c1ccccc1-c1nc(-c2ccc([N+](=O)[O-])cc2)no1	3	nt	nt	-1	2	4
CCc1ccc(C2=CC(c3cc(Br)ccc3F)n3ncnc3N2)cc1 (stereo not drawn)	2	-52	nt	2	4	30*
C(=C\c1ccccc1)/CSc1nnc(-c2ccccn2)n1Cc1ccco1	-2	-30	5	53*	4	29*
O=C(Oc1c(CN2CCOCC2)cc(Cl)c2cccnc12)c1ccc(F)cc1	-1	11	28*	nt	-1	3
CCN(Cc1ccccc1)S(=O)(=O)c1cc(C(=O)NCCCN(C)C)ccc1OC	12*	nt	nt	-2	-1	2
COc1ccc(C2=NOC(C(=O)NCc3ccco3)C2)cc1 (stereo not drawn)	-7	-33	-23	14	2	38*
O=C(COC(=O)/C=C/c1ccccc1Cl)NC1CCCCCC1	-1	nt	nt	-3	4	2
CSC1=NSC2=NC(=O)/C(=C\c3coc4ccccc4c3=O)C(=N)N12	1	70*	21	-1	1	7
CN(C)c1cc[n+](CC(=O)c2ccc(OC(F)F)cc2)cc1	nt	nt	nt	0	nt	nt
Fc1ccc2nc(Nc3nc4cc5c(cc4s3)OCO5)sc2c1	-5	-8	-1	2	9.2*	5
CC(=O)c1c(Nc2ccc3c(c2)OCCO3)oc(C)cc1=O	2	1	27*	nt	-1	3
CC(O)CNCCCOc1ccc(Cl)cc1C(C)(C)C (stereo not drawn)	0	nt	nt	1	0	2
Cn1nc(C(F)(F)F)c(/C=N/OC(=O)c2ccccc2)c1Cl	-1	-3	-5	nt	3	2
O=C(N/N=C/c1ccc2c(c1)OCO2)c1cc(-c2ccncc2)nc2ccccc12	-3	-44	9	24	1	21*
CSc1nc2ncc3c(n2n1)CC(C)(C)CC3=O	9.9*	nt	nt	1	0	4
O=C(CCn1cnnn1)Nc1ccc(Cl)c(Cl)c1	14*	nt	nt	2	2	24
O=C(/C=C\c1ccccc1OC(=O)c1ccccc1F)c1cc2ccccc2o1	0	-36	-4	2	8	3
CC(=O)Nc1ccc2[nH]c(C)cc(=O)c2c1	2	-46	4	nt	1	1
Cc1cc(C)nc(NC(=NCCc2c[nH]c3ccccc23)NC(=O)c2ccco2)n1	1	-52	-21	-3	9.8*	4
SMILES	Efa HMGR inh	BB579 growth dn	Yeast life ext	b-catenin transl	RAM network inh	MT stabilize HCS
Oc1ccc(Nc2nc(-c3ccc4ccccc4c3)cs2)cc1	-3	-19	-7	nt	1	3
CN(Cc1ccccc1)C(=O)COC(=O)c1cc(NS(=O)(=O)c2cccs2)ccc1O	1	nt	nt	-5	6	11
Cn1c(Sc2ccc(Cl)cc2)c(C=O)c2ccccc21	-2	-20	-15	-2	9.8*	1
O=[N+]([O-])c1cccc2ccc(/C=C/c3ccc(C(F)(F)F)cc3)nc12	-5	-29	-5	11	10*	4
CC1=CC(C)(C)N(S(=O)(=O)c2ccc(C)cc2)c2ccccc21	1	-37	12	nt	8.7*	12
COc1ccc(CC2SC(=Nc3ccc(F)cc3)NC2=O)cc1 (stereo not drawn)	1	nt	nt	-1	3	4

High-throughput results deposited in PubChem BioAssay by several laboratories.
